Measured values as given in ChEMBL document CHEMBL2321778, “GC-targeted C8-linked pyrrolobenzodiazepine-biaryl conjugates with femtomolar in vitro cytotoxicity and in vivo antitumor activity in mouse models” (J Med Chem, 2013).
Calls of active or inactive are those of the source. The rule behind the calls is not given here.

Key:
HeLa [1] = experiment: Downregulation of NFAT in human HeLa cells at 10 nM after 4 hrs relative to control; assay type: functional
Procedure, shortened: (§1)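 Nuclear extracts from 1 × 10^7 HeLa cells treated 4 h, plus untreated controls; 10 μg nuclear protein per sample run on a 48-transcription-factor activation profiling plate array per kit instructions.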

HeLa [2] = experiment: Downregulation of OCT4 in human HeLa cells at 10 nM after 4 hrs relative to control; assay type: functional; procedure, shortened: as §1
[3] = Binding affinity to GC-rich FAM-GCGCAGATTTTCTGCGC-TAMRA DNA (unknown origin) assessed as change in melting temperature at 1 uM by FRET assay
Procedure, shortened: (§2)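 Fam/Tamra-labelled hairpins, 400 nM in 50 mM potassium cacodylate pH 7.4, annealed at 85 °C for 5 min, cooled over 5 h, then mixed 1:1 with ligand diluted from DMSO stock; ligand 1 μM, 24 h incubation. Fluorescence (excitation 450−495, emission 515−545 nm) read every 0.5 °C from 30−100 °C; Tm from first-derivative maximum of smoothed curves, ΔTm versus blank.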

HeLa [4] = experiment: Inhibition of NFkappaB activity in human HeLa cells at 10 nM after 4 hrs relative to control; assay type: cell-based; procedure, shortened: as §1
HeLa [5] = experiment: Downregulation of SMAD in human HeLa cells at 10 nM after 4 hrs relative to control; assay type: functional; procedure, shortened: as §1
MDA-MB-231 [6] = experiment: Cytotoxicity against human MDA-MB-231 cells after 96 hrs by MTT assay; assay type: functional, cell-based; conditions: MDA-MB-231, 96 h
Procedure, shortened: (§3)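 Adherent cells were grown at 37 °C in 5% CO2 in DMEM or MEM with 10% FBS, L-glutamine, nonessential amino acids and hydrocortisone, then seeded to 30–40% confluence. Compounds were dissolved in water at up to 100 μM, serially diluted tenfold and added for 96 h of continuous exposure. MTT absorbance was read at 570 nm, and IC50 was taken from dose–response analysis.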

CLL [7] = experiment: Inhibition of NFkappaB-mediated p65 phosphorylation in human primary CLL cells at 0.1 nM after 24 hrs by Western blotting analysis; assay type: cell-based
Procedure, shortened: (§4)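 Primary CLL cells exposed 24 h, washed in PBS and lysed in HEPES-based buffer with NaF, iodoacetamide, NP40, PMSF, orthovanadate, protease and phosphatase inhibitors; Western blots probed for phosphorylated IκBα and p65, actin as loading control.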

Mus musculus [8] = experiment: Toxicity in Swiss Webster mouse at 350 ug/kg/day, ip; assay type: organism-based; conditions: in vivo, 0.35 mg/kg
MIA PaCa-2 [9] = experiment: Antitumor activity against human MIAPaCa2 cells xenografted in MF1 nude mouse at 300 ug/kg/day, iv administered for 5 consecutive days followed by 2 drug-free days repeated for 3 weeks relative to control; assay type: functional, organism-based
Procedure, shortened: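 MIA PaCa-2 cells (5 × 10^6) implanted subcutaneously in flank of female MF1 nude mice (2−3 months, 20−25 g); at ~0.06 cm3, groups of six. DMSO stock diluted in saline, given by tail-vein injection at 300 μg/kg/day, five days on, two off, for three weeks; vehicle controls. Tumors measured every 3−4 days by ellipsoid formula; mice weighed for toxicity.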

A-431 = experiment: Cytotoxicity against human A431 cells after 96 hrs by MTT assay; assay type: functional, cell-based; conditions: A-431, 96 h; procedure, shortened: as §3
MDA-MB-231 [10] = experiment: Antitumor activity against human MDA-MB-231 cells xenografted in iv dosed MF1 nude mouse administered for 5 consecutive days followed by 2 drug-free days repeated for 4 weeks relative to control; assay type: functional, organism-based
Procedure, shortened: (§5)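 MDA-MB-231 cells (5 × 10^6) implanted subcutaneously in flank of female MF1 nude mice (2−3 months, 20−25 g), passaged as ~1 mm3 tumor pieces; at ~0.06 cm3 (three weeks) split into groups of six. Agent in DMSO diluted in saline, tail-vein iv at 250 or 300 μg/kg/day, 5 days on/2 off for four weeks; untreated controls. Tumor volume (L×W×H×π/6) and body weight every 3−4 days.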

[11] = Binding affinity to AT-rich FAM-TATAAGATTTTCTTATA-TAMRA DNA (unknown origin) assessed as change in melting temperature at 1 uM by FRET assay; procedure, shortened: as §2
A2780 = experiment: Cytotoxicity against human A2780 cells after 96 hrs by MTT assay; assay type: functional, cell-based; conditions: A2780, 96 h; procedure, shortened: as §3
[12] = Cytotoxicity against human primary CLL cells after 96 hrs by annexin V/propidium iodide staining-based FACS flow cytometric analysis; assay type: functional, cell-based
Procedure, shortened: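 Freshly isolated peripheral blood CLL cells at 1 × 10^6/mL were cultured in RPMI with penicillin, streptomycin and 10% FCS at 37 °C in 5% CO2. Serial dilutions of compound from DMSO stocks were added, with drug-free control cultures. Apoptosis was measured by annexin V/propidium iodide flow cytometry, in duplicate. LD50 came from sigmoidal curves of log concentration against percentage apoptosis.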

MIA PaCa-2 [13] = experiment: Inhibition of NFkappaB in human MIAPaCa2 cells xenografted in mouse assessed as downregulation of BCL2 by immunohistochemical staining relative to control; assay type: cell-based
Procedure, shortened: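 Sections of MIA PaCa-2 xenograft tumors from treated and untreated mice: peroxidase quenched with 0.3% H2O2/methanol 15 min, blocked in 3% goat serum/PBS 30 min, 2 μg/mL BCL2 antibody 1 h at room temperature, then HRP […] antibody 1 h; staining quantified against controls.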

[14] = Selectivity ratio of deltaTm for GC-rich FAM-GCGCAGATTTTCTGCGC-TAMRA DNA (unknown origin) to deltaTm for AT-rich FAM-TATAAGATTTTCTTATA-TAMRA DNA (unknown origin); procedure, shortened: as §2
MDA-MB-231 [15] = experiment: Antitumor activity against human MDA-MB-231 cells xenografted in MF1 nude mouse at 300 ug/kg/day, iv administered for 5 consecutive days followed by 2 drug-free days repeated for 4 weeks measured up to 3 weeks after last dose; assay type: functional, organism-based; procedure, shortened: as §5
CLL [16] = experiment: Inhibition of NFkappaB-mediated IkappaBalpha phosphorylation in human primary CLL cells at 0.1 nM after 24 hrs by Western blotting analysis; assay type: cell-based; procedure, shortened: as §4
A549 = experiment: Cytotoxicity against human A549 cells after 96 hrs by MTT assay; assay type: functional, cell-based; conditions: A549, 96 h; procedure, shortened: as §3
Mus musculus [17] = experiment: Toxicity in MF1 nude mouse xenografted with human MDA-MB-231 cells at 250 to 300 ug/kg/day, iv; assay type: organism-based; conditions: in vivo
Procedure, shortened: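 Female MF1 nude mice (2–3 months old, 20–25 g) carried subcutaneous flank MDA-MB-231 xenografts. At about 0.06 cm3 the mice were split into groups of six: 250 or 300 μg/kg iv by tail vein, or untreated. Compound was dissolved in DMSO and diluted in saline, given daily for 5 days then 2 days off, over 4 weeks. Body weight and signs of toxicity (>20% weight loss) were checked every 3–4 days.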

WI-38 = experiment: Cytotoxicity against human WI38 cells after 96 hrs by MTT assay; assay type: cell-based; conditions: WI-38, 96 h; procedure, shortened: as §3
[18] = Toxicity in ip dosed Swiss Webster mouse; assay type: organism-based; conditions: in vivo
HeLa [19] = experiment: Downregulation of EGR in human HeLa cells at 10 nM after 4 hrs relative to control; assay type: functional; procedure, shortened: as §1
MCF7 = experiment: Cytotoxicity against human MCF7 cells after 96 hrs by MTT assay; assay type: functional, cell-based; conditions: MCF7, 96 h; procedure, shortened: as §3
MIA PaCa-2 [20] = experiment: Cytotoxicity against human MIAPaCa2 cells after 96 hrs by MTT assay; assay type: functional, cell-based; conditions: MIA PaCa-2, 96 h; procedure, shortened: as §3
Mus musculus [21] = experiment: Toxicity in Swiss Webster mouse assessed as weight loss at 400 ug/kg/day, ip; assay type: organism-based; conditions: in vivo, 0.4 mg/kg
[22] = Binding affinity to AT-rich TATA-AGA-TTT-TCT-TATA DNA (unknown origin) after 5 mins by HPLC-MS analysis (reference value: 70 %)
[23] = Binding affinity to GC-rich GCGC-AGA-TTT-TCT-GCGC DNA (unknown origin) after 5 mins by HPLC-MS analysis (reference value: 12 %)

Row | SMILES | ΔTm [3] [°C] | IC50 (MDA-MB-231 [6]) [nM] | IC50 (A-431) [nM] | ΔTm [11] [°C] | IC50 (A2780) [nM] | IC50 [12] [nM] | Ratio [14] | IC50 (A549) [nM] | IC50 (WI-38) [nM] | IC50 (MCF7) [nM] | IC50 (MIA PaCa-2 [20]) [nM] | further results
1 | COC(=O)c1cc(-c2ccc(NC(=O)c3nc(NC(=O)CCCOc4cc5c(cc4OC)C(=O)N4CCC[C@H]4C=N5)cn3C)cc2)cn1C | 6.2 | 0.00018 | 0.018 | 6 | 0.021 | 0.17 | 1.03 | 0.034 | 129 | 2e-05 | – | Activity (HeLa [1]): 30%; Activity (HeLa [2]): 30%; inhibition (HeLa [4]): 50%; Activity (HeLa [5]): 30%; inhibition (CLL [7]): Active; Activity (Mus musculus [8]): Non-toxic; Activity (MIA PaCa-2 [9]): Active; Activity (MDA-MB-231 [10]): Dose-dependent effect; inhibition (MIA PaCa-2 [13]): Active; Activity (MDA-MB-231 [15]): Active; inhibition (CLL [16]): Active; Activity (Mus musculus [17]): Non-toxic; MTD [18]: 0.4 mg/kg/day; Activity (HeLa [19]): 30%
2 | COC(=O)c1cc(NC(=O)c2cc(NC(=O)c3cc(-c4ccc(NC(=O)CCCOc5cc6c(cc5OC)C(=O)N5CCC[C@H]5C=N6)cc4)cn3C)cn2C)cn1C | 4.3 | 0.59 | 0.86 | 3.2 | 0.24 | 0.96 | 1.34 | 2.3 | 41.3 | 0.31 | 0.31 | –
3 | COC(=O)c1cc(-c2ccc(NC(=O)c3cc(NC(=O)CCCOc4cc5c(cc4OC)C(=O)N4CCC[C@H]4C=N5)cn3C)cc2)cn1C | 1.4 | 6.5e-05 | – | 5 | 0.013 | 0.098 | 0.28 | 0.056 | 474 | 2e-05 | – | Activity (Mus musculus [21]): Toxic; MTD [18]: 0.4 mg/kg/day
4 | COC(=O)c1cc(NC(=O)c2cc(NC(=O)CCCOc3cc4c(cc3OC)C(=O)N3CCC[C@H]3C=N4)cn2C)cn1C | 1.1 | 0.12 | 0.55 | 7.4 | 0.57 | 1.3 | 0.15 | 6.1 | 41.3 | 0.32 | 2.4 | Activity [22]: 70%; Activity [23]: 12%
5 | COC(=O)c1nc(NC(=O)c2cc(NC(=O)c3cc(-c4ccc(NC(=O)CCCOc5cc6c(cc5OC)C(=O)N5CCC[C@H]5C=N6)cc4)cn3C)cn2C)cn1C | 5.8 | 0.015 | 0.064 | 3.4 | > 20000 | 0.037 | 1.7 | 0.45 | 65.6 | 0.075 | 0.25 | –
6 | COC(=O)c1cc(-c2ccc(N)cc2)cn1C | – | > 20000 | > 20000 | – | > 20000 | > 20000 | – | > 20000 | > 20000 | > 20000 | > 20000 | –
7 | CCOC(=O)c1nc(NC(=O)c2cc(-c3ccc(NC(=O)CCCOc4cc5c(cc4OC)C(=O)N4CCC[C@H]4C=N5)cc3)cn2C)cn1C | 2.8 | 0.45 | 0.19 | 0.5 | 0.15 | 3 | 5.6 | 0.47 | 1240 | 0.37 | 0.11 | –
8 | COC(=O)c1cc(-c2ccc(NC(=O)c3cc(-c4ccc(NC(=O)CCCOc5cc6c(cc5OC)C(=O)N5CCC[C@H]5C=N6)cc4)cn3C)cc2)cn1C | 3.6 | 0.46 | 2.91 | 0.8 | 0.56 | 4.7 | 3.6 | 0.54 | 159 | 0.9 | 0.35 | –
9 | COC(=O)c1cc(NC(=O)c2cc(-c3ccc(NC(=O)CCCOc4cc5c(cc4OC)C(=O)N4CCC[C@H]4C=N5)cc3)cn2C)cn1C | 3.1 | 2.7 | 4.6 | 2.1 | 0.96 | 2.1 | 1.48 | 0.019 | 426 | 1.7 | 0.34 | –
10 | COc1cc2c(cc1OCCCC(=O)O)N=C[C@@H]1CCCN1C2=O | 0.2 | 1670 | 1090 | 0.4 | 3760 | > 20000 | 0.5 | 1500 | 4660 | 702 | 1560 | –
11 | COC(=O)c1cc(-c2ccc(NC(=O)CCCOc3cc4c(cc3OC)C(=O)N3CCC[C@H]3C=N4)cc2)cn1C | 3.9 | 2.11 | 2.31 | 0.3 | 1.87 | 6.2 | 13 | 7.5 | 160 | 1.91 | 1.2 | Activity [22]: 3%; Activity [23]: 67%
